Consider four compounds from ChEMBL document CHEMBL1765045, “Fine-tuning the selectivity of aldosterone synthase inhibitors: structure-activity and structure-selectivity insights from studies of heteroaryl substituted 1,2,5,6-tetrahydropyrrolo[3,2,1-ij]quinolin-4-one derivatives” (J Med Chem, 2011).

Data set [1] concerns the target T1, Cytochrome P450 11B2, mitochondrial (Homo sapiens, UniProt P19099).
T1 sequence (P19099 whole entry): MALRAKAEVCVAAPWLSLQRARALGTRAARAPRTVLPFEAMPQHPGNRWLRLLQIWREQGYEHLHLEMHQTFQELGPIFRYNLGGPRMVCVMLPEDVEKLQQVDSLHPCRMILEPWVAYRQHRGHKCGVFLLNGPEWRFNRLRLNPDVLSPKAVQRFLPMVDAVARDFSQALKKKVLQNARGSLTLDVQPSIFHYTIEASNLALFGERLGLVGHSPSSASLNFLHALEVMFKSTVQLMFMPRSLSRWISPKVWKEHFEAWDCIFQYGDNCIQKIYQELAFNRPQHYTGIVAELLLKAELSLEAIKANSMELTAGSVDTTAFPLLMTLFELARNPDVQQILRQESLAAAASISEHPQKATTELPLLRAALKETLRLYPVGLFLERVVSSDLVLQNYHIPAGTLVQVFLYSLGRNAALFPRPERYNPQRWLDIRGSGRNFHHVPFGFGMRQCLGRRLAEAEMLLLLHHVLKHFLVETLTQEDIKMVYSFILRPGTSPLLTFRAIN
Nature of the data set: Inhibition of human CYP11B2 expressed in hamster V79 MZh cells assessed as conversion of [4-14C]-11-deoxycorticosterone substrate by HPTLC assay. The class given is cell-based. In a few lines: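 Hamster V79 MZh fibroblasts expressing human CYP11B2 incubated with [4-14C]-11-deoxycorticosterone (100 nM) and inhibitor at ≥3 concentrations; reaction stopped with ethyl acetate, steroids extracted after shaking and centrifugation (10000g, 2 min). Substrate conversion read by HPTLC with phosphoimaging.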

The target of another data set is CYP2C19 (Homo sapiens, UniProt P33261). Nature of the data set: Inhibition of human CYP2C19 expressed in baculovirus-infected insect microsomes at 10 uM. The class given is ADME, Microsome. In a few lines: (§1)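 Recombinant human CYP1A2, 2B6, 2C9, 2C19, 2D6 or 3A4 in baculovirus-infected insect microsomes (Supersomes), run per manufacturer's protocol. Inhibitor at 1 and 10 μM; percent inhibition is the mean of two experiments.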
Sequence of CYP2C19 (P33261 whole entry): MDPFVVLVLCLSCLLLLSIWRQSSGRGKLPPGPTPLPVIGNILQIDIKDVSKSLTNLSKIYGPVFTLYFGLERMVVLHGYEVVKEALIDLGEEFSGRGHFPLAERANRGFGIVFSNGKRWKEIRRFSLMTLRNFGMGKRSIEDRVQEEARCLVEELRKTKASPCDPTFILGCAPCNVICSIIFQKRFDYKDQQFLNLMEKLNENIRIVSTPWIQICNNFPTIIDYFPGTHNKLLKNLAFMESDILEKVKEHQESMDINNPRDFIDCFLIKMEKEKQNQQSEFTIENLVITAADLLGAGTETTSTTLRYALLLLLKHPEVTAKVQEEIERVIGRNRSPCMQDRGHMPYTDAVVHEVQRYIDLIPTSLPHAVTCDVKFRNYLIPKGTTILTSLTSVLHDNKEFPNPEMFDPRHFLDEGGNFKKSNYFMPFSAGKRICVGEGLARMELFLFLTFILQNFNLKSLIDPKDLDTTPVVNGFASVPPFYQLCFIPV

The target in another data set is CYP2C9 (Homo sapiens, UniProt P11712). Nature of the data set: Inhibition of human CYP2C9 expressed in baculovirus-infected insect microsomes at 1 uM. The class given is ADME, Microsome. In a few lines:
as §1

A further data set deals with T2, CYP17 (Homo sapiens, UniProt P05093).
T2 sequence (P05093 whole entry): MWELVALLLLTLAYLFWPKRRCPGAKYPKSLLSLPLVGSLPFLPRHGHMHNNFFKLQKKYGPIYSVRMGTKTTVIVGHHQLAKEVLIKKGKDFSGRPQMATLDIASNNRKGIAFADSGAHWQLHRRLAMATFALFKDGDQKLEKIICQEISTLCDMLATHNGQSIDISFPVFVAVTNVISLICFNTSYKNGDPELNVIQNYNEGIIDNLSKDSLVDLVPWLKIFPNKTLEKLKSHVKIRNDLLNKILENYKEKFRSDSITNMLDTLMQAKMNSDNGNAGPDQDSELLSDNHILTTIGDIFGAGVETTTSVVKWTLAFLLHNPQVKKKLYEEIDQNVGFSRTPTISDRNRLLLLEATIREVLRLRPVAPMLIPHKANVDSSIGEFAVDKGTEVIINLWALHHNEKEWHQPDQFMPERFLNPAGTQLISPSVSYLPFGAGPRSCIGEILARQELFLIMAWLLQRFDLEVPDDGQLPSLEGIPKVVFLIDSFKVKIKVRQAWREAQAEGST
Nature of the data set: Inhibition of human CYP17 expressed in Escherichia coli using progesterone substrate at 2 uM. Particulars: recombinant human CYP17 expressed in Escherichia coli, probe progesterone. The gist of the method:
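50000g sediment of E. coli homogenate recombinantly expressing human CYP17. Progesterone substrate at 25 μM, inhibitor tested at 2 μM.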

For a further data set, the species on record is Homo sapiens. Nature of the data set: Selectivity ratio of IC50 for human CYP11B1 to IC50 for human CYP11B2. In a few lines: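 Ratio of IC50 values from V79 MZh cell assays for human CYP11B1 and CYP11B2, IC50 CYP11B1/IC50 CYP11B2. Both assays used [4-14C]-11-deoxycorticosterone, 100 nM, inhibitor at ≥3 concentrations and HPTLC/phosphoimager readout of conversion.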

For another data set, the target named is T3, aromatase (CYP19) (Homo sapiens, UniProt P11511).
T3 sequence (P11511 whole entry): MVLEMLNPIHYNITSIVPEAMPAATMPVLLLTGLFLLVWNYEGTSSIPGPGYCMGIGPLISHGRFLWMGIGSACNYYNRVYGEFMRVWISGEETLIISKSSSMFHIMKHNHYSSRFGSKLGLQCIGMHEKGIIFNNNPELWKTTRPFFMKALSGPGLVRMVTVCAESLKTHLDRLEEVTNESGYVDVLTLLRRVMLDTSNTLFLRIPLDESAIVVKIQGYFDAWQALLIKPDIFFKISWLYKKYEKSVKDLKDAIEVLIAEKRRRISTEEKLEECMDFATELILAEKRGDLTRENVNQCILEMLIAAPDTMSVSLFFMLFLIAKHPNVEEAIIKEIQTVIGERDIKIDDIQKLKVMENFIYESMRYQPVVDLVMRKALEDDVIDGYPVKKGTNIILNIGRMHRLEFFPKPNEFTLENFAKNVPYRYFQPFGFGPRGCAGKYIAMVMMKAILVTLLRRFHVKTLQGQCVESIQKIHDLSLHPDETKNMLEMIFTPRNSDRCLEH
In words: Inhibition of aromatase at 0.5 uM. The gist of the method:
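Human placental microsomes as CYP19 source, [1β-3H]androstenedione substrate at 500 nM, inhibitor at 500 nM. Modified Thompson–Siiteri method, with fadrozole as reference.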

A further data set has as its target T4, CYP1A2 (Homo sapiens, UniProt P05177).
T4 sequence (P05177 whole entry): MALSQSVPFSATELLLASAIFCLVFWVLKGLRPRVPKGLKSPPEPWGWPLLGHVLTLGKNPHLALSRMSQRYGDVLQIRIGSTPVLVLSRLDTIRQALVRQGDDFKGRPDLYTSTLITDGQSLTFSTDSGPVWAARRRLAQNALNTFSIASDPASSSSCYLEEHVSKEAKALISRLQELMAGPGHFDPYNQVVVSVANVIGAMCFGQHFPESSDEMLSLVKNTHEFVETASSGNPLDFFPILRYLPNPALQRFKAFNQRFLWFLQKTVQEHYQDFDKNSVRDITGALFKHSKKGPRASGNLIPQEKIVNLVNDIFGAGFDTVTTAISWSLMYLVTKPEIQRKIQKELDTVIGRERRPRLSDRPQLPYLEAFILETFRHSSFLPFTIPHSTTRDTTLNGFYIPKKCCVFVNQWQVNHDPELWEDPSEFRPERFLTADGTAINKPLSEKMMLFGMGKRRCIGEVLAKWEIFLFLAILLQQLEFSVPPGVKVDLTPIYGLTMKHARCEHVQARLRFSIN
Nature of the data set: Inhibition of CYP1A2 at 1 uM. The class given is ADME. The gist of the method: as §1

Sequence of CYP2C9 (P11712 whole entry): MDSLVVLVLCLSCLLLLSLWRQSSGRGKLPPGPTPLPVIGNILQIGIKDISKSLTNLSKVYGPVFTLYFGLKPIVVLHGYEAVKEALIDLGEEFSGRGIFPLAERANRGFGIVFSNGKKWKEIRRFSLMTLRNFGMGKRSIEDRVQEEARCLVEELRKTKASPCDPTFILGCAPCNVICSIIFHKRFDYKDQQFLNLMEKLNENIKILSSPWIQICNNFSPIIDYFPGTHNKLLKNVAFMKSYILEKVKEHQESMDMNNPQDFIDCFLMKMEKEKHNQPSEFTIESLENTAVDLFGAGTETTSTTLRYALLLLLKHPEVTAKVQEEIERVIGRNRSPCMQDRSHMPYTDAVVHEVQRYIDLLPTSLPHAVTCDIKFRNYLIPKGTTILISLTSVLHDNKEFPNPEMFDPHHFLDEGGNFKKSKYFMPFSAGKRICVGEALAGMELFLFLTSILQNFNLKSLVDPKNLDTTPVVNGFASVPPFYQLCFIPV

For the compound `O=C1CCc2cc(-c3cncc(-c4cccc(F)c4)c3)cc3c2N1CC3`, the IC50 in data set [1] came to 1.4 nM. Testing at 10 µM against CYP2C19 gave an inhibition of 21%. The inhibition at 1 µM against CYP2C9 was found to be 39%. The inhibition at 2 µM on CYP17 is 7%.

On to `O=C1CCc2cc(-c3cccnc3)cc3c2N1CC3`, for which the half-maximal inhibitory concentration (IC50) in data set [1] amounted to 1.1 nM. Further, the Ratio IC50 in the data set filed under Homo sapiens worked out at 650. In addition, the inhibition at 10 µM against CYP2C19 is below 5%. 1 µM produced 6% inhibition against CYP2C9. On CYP17, the inhibition at 2 µM was 6%.

On to `COc1cncc(-c2cc3c4c(c2)CCN4C(=O)CC3)c1`, for which the IC50 in data set [1] turned out to be 0.6 nM. The compound further gave an inhibition at 10 µM at CYP2C19 of 30%. For the same compound, at 1 µM the inhibition on CYP2C9 was 23%. Also, the inhibition at 2 µM on CYP17 is below 5%.

With `O=C1CCc2cc(-c3cccnc3)cc3c2N1CCC3`, in data set [1], the half-inhibitory concentration (IC50) was found to be 2.4 nM. At 0.5 µM the inhibition against aromatase (CYP19) was 69%. For the same compound, the inhibition at 1 µM on CYP1A2 was determined as 41%; on CYP2C9, 19%. The same compound had an inhibition at 10 µM at CYP2C19 of 44%. For the same compound, the inhibition at 2 µM on CYP17 came to 6%.

The IC50 is the point on the concentration scale where inhibition reaches its midpoint. As a reminder, the inhibition is how much of the control response was suppressed.
